The source of these data is ChEMBL document CHEMBL2429741 (J Med Chem, 2013).

A short description of test [1]: Inhibition of Escherichia coli IspC by photometric assay. The essentials: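 NADPH-coupled photometric read at 340 nm, room temperature. Inhibitor 1:3 dilutions over about 200–0.003 μM. Started with 1-deoxy-D-xylulose 5-phosphate, final 0.5–5.0 mM. IC50 from nonlinear regression of ≥8 points, mean ± SD; generally 2–3 independent determinations.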
A short description of test [2]: Inhibition of Plasmodium falciparum IspC expressed in recombinant Escherichia coli M15 by photometric assay. The procedure, abridged:
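His-tagged enzyme from E. coli M15 pREP4 pQEIspCplasart20, induced with 1 mM IPTG overnight at 30 °C, Ni-imidazole purified, about 95% pure. Inhibitor 1:3 over about 200–0.003 μM. DXP start, final 0.5–5.0 mM. 340 nm, room temperature. Nonlinear-regression IC50, ≥8 points.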

Test [3] addresses T1, 1-deoxy-D-xylulose 5-phosphate reductoisomerase (Mycobacterium tuberculosis, UniProt P9WNS1).
T1 sequence (P9WNS1 whole entry): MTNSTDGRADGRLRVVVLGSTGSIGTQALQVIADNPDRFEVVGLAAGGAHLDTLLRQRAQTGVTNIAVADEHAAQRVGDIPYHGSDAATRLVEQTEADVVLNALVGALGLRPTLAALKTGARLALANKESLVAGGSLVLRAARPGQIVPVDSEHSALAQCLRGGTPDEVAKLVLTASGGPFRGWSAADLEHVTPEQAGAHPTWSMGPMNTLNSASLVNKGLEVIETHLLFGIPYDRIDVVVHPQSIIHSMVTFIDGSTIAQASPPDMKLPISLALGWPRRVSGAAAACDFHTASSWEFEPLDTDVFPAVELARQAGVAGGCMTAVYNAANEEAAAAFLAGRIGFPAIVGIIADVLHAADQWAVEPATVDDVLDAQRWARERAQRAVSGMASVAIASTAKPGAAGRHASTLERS
Nature of the test: Inhibition of Mycobacterium tuberculosis IspC by photometric assay. The essentials: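 Photometric NADPH-consumption assay at pH 7.6 (Tris) with 5 mM MgCl2, 5 mM DTT, 0.5 mM NADPH and 0.02 U IspC. Inhibitor 1:3 series covered about 200–0.003 μM. Started with 1-deoxy-D-xylulose 5-phosphate (0.5–5.0 mM final); A340 read at room temperature.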

In test [4] the test system is Plasmodium falciparum. Nature of the test: Antimicrobial activity against chloroquine-resistant blood stage forms of Plasmodium falciparum Dd2 after 3 days by HRP2-based ELISA. The class given is functional, organism-based. Conditions: Dd2, 72 h. The procedure, abridged: (§1)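 Sorbitol-synchronized ring-stage parasites (0.05% parasitemia, 1.5% hematocrit, O Rh+ erythrocytes) in RPMI 1640/HEPES/glutamine/gentamycin/0.5% Albumax, 37 °C, 5% CO2, 5% O2. Added to plates precoated with 3-fold compound dilutions from DMSO stocks; 3-day incubation; plates freeze-thawed twice; HRP2 ELISA. Chloroquine control each run. IC50 from nonlinear regression of log concentration-response; mean of two independent duplicate determinations.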
(In general: In an ELISA, binding on a coated surface is turned into a signal by an enzyme label.)

Test [5] relates to Plasmodium falciparum. Nature of the test: Antimicrobial activity against chloroquine-sensitive blood stage forms of Plasmodium falciparum 3D7 after 3 days by HRP2-based ELISA. Format: functional, organism-based. Conditions: 3D7, 72 h. The procedure, abridged: as §1

The IC50 is the midpoint of a concentration-inhibition curve. Broadly, the Ki is the equilibrium dissociation constant of an inhibitor or competing ligand from its target.

Consider `CN(O)C(=O)CCC(c1cccc2ccccc12)P(=O)(O)O` (stereo unspecified), for which the values for the IC50 in test [1], in test [2] and in test [3] were 3830 nM, 9.4 nM and 13000 nM, respectively.
The like results for `Cc1ccc(C(OCC(=O)N(C)O)P(=O)(O)O)cc1` (stereo unspecified) were, in that order, 320 nM, 25 nM and 4000 nM.
In the case of `CN(O)C(=O)CSC(c1ccc(F)c(F)c1)P(=O)(O)O` (racemic), the IC50 is 88 nM in test [4]; 111 nM in test [5]; 8.5 nM in test [1]; 14 nM in test [2]; 42 nM in test [3].
Consider `CN(O)C(=O)CCC(c1ccc(Cl)c(Cl)c1)P(=O)(O)O` (stereo unspecified), for which the IC50 in test [1] worked out at 208 nM; in test [2] it was 2.8 nM; in test [3] it was 280 nM.
Take `CN(O)C(=O)CS[C@@H](c1ccccc1)P(=O)(O)O`: the IC50 in test [1] worked out at 5.1 nM; in test [2], 9.4 nM; in test [3], 120 nM. For the same compound, in test [2], the inhibition constant Ki turned out to be 1.7 nM.
For `CN(O)C(=O)CSC(c1ccccc1)P(=O)(O)O` (racemic), the concentration for half-maximal inhibition (IC50) in test [4] turned out to be 75 nM; in test [5] it was 30 nM; in test [1], 8.2 nM; in test [2] it was 24 nM; in test [3], 280 nM. Besides, the Ki in test [2] was found to be 4.4 nM.
As for `O=C(COC(c1ccc(F)c(F)c1)P(=O)(O)O)NO` (stereo unspecified), the IC50 in test [5] was over 50000 nM; in test [1] it was 49000 nM; in test [2] it was 3900 nM; in test [3], over 500000 nM.
Regarding `O=C(CCC(c1ccccc1)P(=O)(O)O)NO` (stereo unspecified), the IC50 in test [4] was found to be 570 nM; in test [5] it was 400 nM; in test [1] it was 592 nM; in test [2], 12 nM; in test [3], 14000 nM.
For `O=C(CCC(c1ccc(F)c(F)c1)P(=O)(O)O)NO` (stereo unspecified), the IC50 in test [4] amounted to 65 nM; in test [5], 75 nM; in test [1], 178 nM; in test [2] it was 3.9 nM; in test [3], 3400 nM.
`O=CN(O)CCCP(=O)(O)O` [FOSMIDOMYCIN] had a concentration for half-maximal inhibition (IC50) in test [1] of 221 nM.
For the compound `CN(O)C(=O)CCC(c1ccccc1)P(=O)(O)O` (stereo unspecified), the IC50 in test [4] came out at 74 nM; in test [5], 90 nM; in test [1], 243 nM; in test [2] it was 3.1 nM; in test [3], 2000 nM.
On to `CN(O)C(=O)CS[C@H](c1ccccc1)P(=O)(O)O`, for which the values for the IC50 in test [1], in test [2] and in test [3] were 4000 nM, 12000 nM and 83000 nM, respectively. In addition, the inhibition constant Ki in test [2] is 2200 nM.
As to `O=C(COC(c1ccccc1)P(=O)(O)O)NO` (stereo unspecified), the IC50 in test [1] turned out to be 20000 nM; in test [2] it was 1500 nM; in test [3] it was 466000 nM.
Take `O=C(CSC(c1ccc(F)c(F)c1)P(=O)(O)O)NO` (racemic): the half-inhibitory concentration (IC50) was determined as 330 nM in test [4]; 160 nM in test [5]; 77 nM in test [1]; 15 nM in test [2]; 1700 nM in test [3].
The like results for `O=C(CSC(c1ccccc1)P(=O)(O)O)NO` (racemic) were, in that order, 3770 nM, 2900 nM, 600 nM, 110 nM and 15000 nM.
With `O=C(CSC(c1ccc(Cl)c(Cl)c1)P(=O)(O)O)NO` (racemic), the half-maximal inhibitory concentration (IC50) in test [4] was 870 nM; in test [5] it was 540 nM; in test [1], 44 nM; in test [2], 200 nM; in test [3] it was 720 nM.
With `Cc1ccc(C(SCC(=O)N(C)O)P(=O)(O)O)cc1` (racemic), the 50% inhibitory concentration (IC50) in test [4] amounted to 95 nM; in test [5], 111 nM; in test [1] it was 33 nM; in test [2], 18 nM; in test [3], 110 nM.
As to `CN(O)C(=O)CSC(c1ccc(Cl)c(Cl)c1)P(=O)(O)O` (racemic), the 50% inhibitory concentration (IC50) is 85 nM in test [4]; 91 nM in test [5]; 5.9 nM in test [1]; 4.5 nM in test [2]; 9.2 nM in test [3].
Consider `CN(O)C(=O)COC(c1cccc2ccccc12)P(=O)(O)O` (stereo unspecified), for which the 50% inhibitory concentration (IC50) in test [1] was 4600 nM; in test [2], 39 nM; in test [3], 15000 nM.
Consider `CN(O)C(=O)CSC(c1cccc2ccccc12)P(=O)(O)O` (racemic), for which the IC50 was 510 nM in test [4]; 380 nM in test [5]; 140 nM in test [1]; 9.8 nM in test [2]; 550 nM in test [3].
The corresponding values for `CN(O)C(=O)CCC(c1ccc(F)c(F)c1)P(=O)(O)O` (stereo unspecified) are 40 nM, 122 nM, 117 nM, 3.4 nM and 770 nM.
Take `CN(O)C(=O)COC(c1ccc(F)c(F)c1)P(=O)(O)O` (stereo unspecified): the half-maximal inhibitory concentration (IC50) turned out to be 240 nM in test [1], 12 nM in test [2] and 4600 nM in test [3].
The like results for `CN(O)C(=O)COC(c1ccc(Cl)c(Cl)c1)P(=O)(O)O` (stereo unspecified) were, in that order, 200 nM, 14 nM and 1600 nM.
The corresponding values for `CN(O)C(=O)COC(c1ccccc1)P(=O)(O)O` (stereo unspecified) are 940 nM, 37 nM and 16000 nM.
With `Cc1ccc(C(CCC(=O)N(C)O)P(=O)(O)O)cc1` (stereo unspecified), the 50% inhibitory concentration (IC50) was 286 nM in test [1], 14 nM in test [2] and 1800 nM in test [3].
